The text below walks through data of ChEMBL document CHEMBL4371061, “Identification of novel triazole inhibitors of Wnt/β-catenin signaling based on the Niclosamide chemotype” (Bioorg Med Chem Lett, 2019).

Activity calls are given as the source filed them. The calls are words filed in the database; no cut-off is given here.

For assay [1], the species on record is Homo sapiens. Description: Inhibition of Wnt/beta-catenin signaling pathway in human HCT116 whole cell lysate harboring beta-catenin mutation assessed as reduction in survivin protein expression at 5 uM after 18 hrs by Western blot analysis relative to control. Format: subcellular. In outline:
(§1)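 Cells were treated with 5 μM compound in DMSO, or DMSO alone, for 18 h. Cytosolic fraction and whole-cell lysate were immunoblotted for target proteins with β-actin as loading control. Band levels were normalized to β-actin and expressed as percent of the DMSO-treated control.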
For orientation: A western blot detects proteins with antibodies after separation by electrophoresis.

Assay [2] is filed under the species Homo sapiens. Kind of assay: Inhibition of Wnt/beta-catenin signaling pathway in human HCT116 cells cytosol lysate harboring beta-catenin mutation assessed as reduction in beta-catenin protein expression at 5 uM after 18 hrs by Western blot analysis relative to control. The class given is subcellular. Put shortly: as §1
Assay [3] in a line: Inhibition of Wnt3A-stimulated Wnt/beta-catenin pathway in HEK293 cells transfected with p8xTOPFlash, Renilla luciferase plasmid pRL-TK and pLKO.1 after 8 hrs by Dual topflash luciferase reporter gene assay. The class given is cell-based. Conditions: Homo sapiens, HEK293, 8 h. In outline: (§2)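 HEK293 cells stably carrying a TOPFlash luciferase reporter and a Renilla luciferase control were stimulated with Wnt3A-conditioned medium and given DMSO or compound (0.04–10 μM) for 8 h. Wnt3A plus DMSO was set as 100%. IC50 was fit from mean ± SEM, n 3. Percent inhibition at the two highest concentrations was given when no full curve was obtained.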

Assay [4] deals with SW480. Description: Inhibition of Wnt/beta-catenin signaling pathway in human SW480 whole cell lysate harboring APC mutation assessed as reduction in survivin protein expression at 5 uM after 18 hrs by Western blot analysis relative to control. The class given is subcellular. In outline: as §1
The species named for assay [5] is Homo sapiens. Description: Inhibition of Wnt/beta-catenin signaling pathway in human HCT116 whole cell lysate harboring beta-catenin mutation assessed as reduction in cyclin D1 protein expression at 5 uM after 18 hrs by Western blot analysis relative to control. Format: subcellular. In outline:
as §1

The subject of assay [6] is SW480. Kind of assay: Inhibition of Wnt/beta-catenin signaling pathway in human SW480 whole cell lysate harboring APC mutation assessed as reduction in c-Myc protein expression at 5 uM after 18 hrs by Western blot analysis relative to control. The class given is subcellular. In outline: as §1
Assay [7] concerns SW480. Kind of assay: Inhibition of Wnt/beta-catenin signaling pathway in human SW480 cells cytosol lysate harboring APC mutation assessed as reduction in beta-catenin protein expression at 5 uM after 18 hrs by Western blot analysis relative to control. The class given is subcellular. In outline:
as §1

For assay [8], the species on record is Homo sapiens. Kind of assay: Inhibition of Wnt/beta-catenin signaling pathway in human HCT116 cells cytosol lysate harboring beta-catenin mutation assessed as reduction in Axin2 protein expression at 5 uM after 18 hrs by Western blot analysis relative to control. The class given is subcellular. Put shortly:
as §1

Assay [9] relates to SW480. Kind of assay: Inhibition of Wnt/beta-catenin signaling pathway in human SW480 whole cell lysate harboring APC mutation assessed as reduction in cyclin D1 protein expression at 5 uM after 18 hrs by Western blot analysis relative to control. Format: subcellular. Put shortly:
as §1

Assay [10] deals with Frizzled-1 (Homo sapiens) (UniProt Q9UP38). Kind of assay: Induction of GFP-tagged Fzd1 (unknown origin) internalization expressed in human U2OS cells at 12.5 after 6 hrs by confocal microscopic method relative to control. Format: cell-based. Put shortly:
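U2OS cells stably expressing Frizzled1-GFP were exposed to compound for 6 h, fixed and imaged by confocal microscopy. Punctate was scored visually against DMSO control: similar to control = 0, trace = 1, moderate = 3, strong = 5.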

Assay [11] has as its system SW480. Description: Inhibition of Wnt/beta-catenin signaling pathway in human SW480 cells cytosol lysate harboring APC mutation assessed as reduction in Axin2 protein expression at 5 uM after 18 hrs by Western blot analysis relative to control. Format: subcellular. Put shortly: as §1
Assay [12] is filed under the species Homo sapiens. Kind of assay: Inhibition of Wnt/beta-catenin signaling pathway in human HCT116 whole cell lysate harboring beta-catenin mutation assessed as reduction in c-Myc protein expression at 5 uM after 18 hrs by Western blot analysis relative to control. Format: subcellular. In outline: as §1
The test system of assay [13] is HEK293. Kind of assay: Inhibition of Wnt3A-stimulated Wnt/beta-catenin pathway in HEK293 cells transfected with p8xTOPFlash, Renilla luciferase plasmid pRL-TK and pLKO.1 assessed as residual activity at 10 uM after 8 hrs by Dual topflash luciferase reporter gene assay relative to control. Format: cell-based. Conditions: Homo sapiens. Put shortly:
as §2

Assay [14] has as its system HEK293. Kind of assay: Inhibition of Wnt3A-stimulated Wnt/beta-catenin pathway in HEK293 cells transfected with p8xTOPFlash, Renilla luciferase plasmid pRL-TK and pLKO.1 at 5 uM after 8 hrs by Dual topflash luciferase reporter gene assay relative to control. Format: cell-based. To be noted: Homo sapiens. In outline:
as §2

Assay [15] deals with HEK293. Kind of assay: Inhibition of Wnt3A-stimulated Wnt/beta-catenin pathway in HEK293 cells transfected with p8xTOPFlash, Renilla luciferase plasmid pRL-TK and pLKO.1 at 10 uM after 8 hrs by Dual topflash luciferase reporter gene assay relative to control. Conditions: Homo sapiens. Format: cell-based. Put shortly: as §2
A general note: Reporter assays use an easily measured gene product as a stand-in for the process of interest.

For assay [16], the species on record is Homo sapiens. Kind of assay: Inhibition of Wnt/beta-catenin signaling pathway in human HCT116 cells cytosol lysate harboring beta-catenin mutation assessed as reduction in beta-catenin protein expression at 5 to 10 uM after 18 hrs by Western blot analysis. The class given is subcellular.
The species entered for assay [17] is Homo sapiens. Description: Inhibition of Wnt/beta-catenin signaling pathway in human HCT116 whole cell lysate harboring beta-catenin mutation assessed as reduction in survivin protein expression at 5 to 10 uM after 18 hrs by Western blot analysis.
The species named for assay [18] is Homo sapiens. Kind of assay: Inhibition of Wnt/beta-catenin signaling pathway in human HCT116 whole cell lysate harboring beta-catenin mutation assessed as reduction in survivin protein expression at 5 to 10 uM after 18 hrs by Western blot analysis. Format: subcellular.
The species entered for assay [19] is Homo sapiens. Description: Inhibition of Wnt/beta-catenin signaling pathway in human HCT116 cells cytosol lysate harboring beta-catenin mutation assessed as reduction in Axin2 protein expression at 5 to 10 uM after 18 hrs by Western blot analysis. The class given is subcellular.
Assay [20] is filed under the species Homo sapiens. Description: Inhibition of Wnt/beta-catenin signaling pathway in human HCT116 whole cell lysate harboring beta-catenin mutation assessed as reduction in c-Myc protein expression at 5 to 10 uM after 18 hrs by Western blot analysis. The class given is subcellular.

Frizzled-1 (Homo sapiens), sequence (Q9UP38 70-647 limits assumed): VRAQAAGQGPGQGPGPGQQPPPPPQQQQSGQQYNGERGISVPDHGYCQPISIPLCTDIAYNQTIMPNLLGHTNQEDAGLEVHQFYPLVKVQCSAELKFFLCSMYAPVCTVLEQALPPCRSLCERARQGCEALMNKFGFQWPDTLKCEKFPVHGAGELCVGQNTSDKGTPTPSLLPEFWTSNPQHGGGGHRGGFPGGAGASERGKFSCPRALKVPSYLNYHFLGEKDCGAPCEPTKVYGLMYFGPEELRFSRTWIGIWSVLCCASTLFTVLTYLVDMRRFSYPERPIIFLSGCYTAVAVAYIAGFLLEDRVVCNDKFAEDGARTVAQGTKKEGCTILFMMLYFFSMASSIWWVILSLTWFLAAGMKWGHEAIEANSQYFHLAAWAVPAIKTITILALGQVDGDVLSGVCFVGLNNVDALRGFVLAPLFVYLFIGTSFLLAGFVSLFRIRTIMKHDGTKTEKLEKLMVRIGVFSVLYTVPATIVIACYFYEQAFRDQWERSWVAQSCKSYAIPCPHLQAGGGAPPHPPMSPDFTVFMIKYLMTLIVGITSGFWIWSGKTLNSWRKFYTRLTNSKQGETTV

For orientation: inhibition means the change of the read-out against control, counted positive when it falls. As usually defined, the IC50 is the midpoint of a concentration-inhibition curve. High values mean lower potency, low ones higher potency. On to `O=[N+]([O-])c1ccc(-c2nnc(-c3cc(Cl)ccc3O)[nH]2)cc1`, for which the inhibition in [1] turned out to be 38%; in assay [2], 59%; in [4], 38%; in [5], 20%; in assay [6], 2%; in assay [7] it was 67%. Besides, the inhibition is 75% in assay [8], 70% in assay [9], 44% in assay [11] and 2% in assay [12]. The same molecule displayed an IC50 in assay [3] of 1410 nM. Further, in assay [10], the score turned out to be 4.

Take `O=C(Nc1ccc([N+](=O)[O-])cc1Cl)c1cc(Cl)ccc1O` [NICLOSAMIDE]: the inhibition in [1] turned out to be 44%; in assay [2], 46%; in assay [4] it was 41%; in assay [5], 28%; in assay [6], 3%; in assay [7] it was 74%. The inhibition turned out to be 35% in [8], 45% in assay [9], 29% in assay [11] and 1% in assay [12]. The same molecule gave an IC50 in assay [3] of 340 nM. The molecule further showed a score in assay [10] of 5.

Take `O=C(NC(=O)c1cc(Cl)ccc1O)c1ccc([N+](=O)[O-])cc1`: in assay [13], the Activity came to 153%. The score in assay [10] came to 0.

For `Oc1ccc(Cl)cc1-c1nnc(-c2ccc(C(F)(F)F)cc2)[nH]1`, the inhibition in assay [1] turned out to be 44%; in [2], 6%; in assay [4], 56%; in assay [5], 17%; in [6], 2%; in assay [7] it was 72%. Also, the inhibition in assay [8] was 68%; in [9], 76%; in [11], 58%; in assay [12], 3%. Besides, the IC50 in assay [3] worked out at 2880 nM. The score in [10] is 2.

Take `O=C(NCc1ccc([N+](=O)[O-])cc1)c1cc(Cl)ccc1O`: the inhibition in assay [14] turned out to be 3%; in [15], 43%. The molecule also displayed a score in [10] of 0.

Consider `COc1ccc(-c2nnc(-c3cc(Cl)ccc3O)[nH]2)cc1`, for which the inhibition in [14] is 14%; in assay [15] it was 60%. This molecule also returned a score in [10] of 0.

`Oc1ccc(Cl)cc1-c1nnc(-c2ccc(F)cc2)[nH]1`: the IC50 in assay [3] was found to be 1910 nM. The score in [10] was determined as 1.

On to `Oc1ccc(Cl)cc1-c1nnc(-c2ccccc2)[nH]1`, for which the inhibition entry in [16], in assay [17], in assay [18], in assay [19] and in assay [20] was “Active” throughout. The molecule further came in with a concentration for half-maximal inhibition (IC50) in assay [3] of 4020 nM. In assay [10], this molecule gave a score of 0.

As for `O=[N+]([O-])c1ccc(-c2nnc(-c3cc(Cl)ccc3O)[nH]2)c(Cl)c1`, the inhibition in assay [1] is 38%; in assay [2], 34%; in assay [4], 43%; in assay [5] it was 22%; in assay [6] it was 4%; in assay [7] it was 69%. Besides, the inhibition is 68% in assay [8], 57% in [9], 47% in assay [11] and 3% in assay [12]. In addition, it took 1840 nM to reach half-maximal inhibition in assay [3] (IC50). For the same molecule, the score in [10] was determined as 5.
